The source of these data is ChEMBL document CHEMBL1124399, “Synthesis and structure-activity studies of some disubstituted phenylisoxazoles against human picornavirus” (J Med Chem, 1989).

SMILES strings stand for the structures. In brackets after ≈: the same amount, converted by molar mass. Several values for one entry are separate records, joined by “and”; a condition that tells them apart may be missing. Equal entries are not always repeated. Activity calls are given as the source filed them. The rule behind the calls is not given here.

Common to all, as to format: functional
The test system of experiment [1] is Enterovirus. The experiment is described as follows: Minimum inhibitory concentration against rhinovirus serotype 15. The settings on record: Enterovirus; read-out: MIC. An outline of the steps:
(§1)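 Rhinovirus minimum inhibitory concentration (MIC) determined in a plaque reduction assay in cell culture, testing each serotype separately.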

The subject of experiment [2] is Enterovirus. The experiment is described as follows: Minimum inhibitory concentration against rhinovirus serotype 1A. The method, boiled down: as §1
Experiment [3] relates to Enterovirus. The experiment is described as follows: Minimum inhibitory concentration against rhinovirus serotype 14. An outline of the steps: as §1
Experiment [4] has as its system Enterovirus. The experiment is described as follows: Minimum inhibitory concentration against rhinovirus serotype 6. An outline of the steps:
as §1

In experiment [5] the test system is Enterovirus. The experiment is described as follows: Minimum inhibitory concentration against rhinovirus serotype 50. The method, boiled down: as §1
Experiment [6] deals with Enterovirus. The experiment is described as follows: (§2) In vitro anti-rhinovirus activity was measured as maximum testable levels - highest concentration of compound which causes no apparent effect on the cell monolayers.
The subject of experiment [7] is Enterovirus. The experiment is described as follows: Minimum inhibitory concentration against rhinovirus serotype 1B. An outline of the steps:
as §1

The subject of experiment [8] is Enterovirus. The experiment is described as follows: In vitro anti-rhinovirus activity was measured as mean MIC for five serotypes, HRV-1A, -2, -22, -41, and -50. An outline of the steps:
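Mean of plaque-reduction-assay MICs across five rhinovirus serotypes (HRV-1A, -2, -22, -41, -50), chosen to represent a range of sensitivity to this compound class.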

The subject of experiment [9] is Enterovirus. The experiment is described as follows: Concentration required to inhibit 80 percent rhinovirus cell culture. An outline of the steps: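 MIC80 is the concentration that inhibits 80% of the rhinovirus serotypes tested. It is derived from per-serotype MICs measured by plaque reduction assay.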
For experiment [10], the system named is Enterovirus. The experiment is described as follows: Minimum inhibitory concentration against rhinovirus serotype 21. The method, boiled down:
as §1

Experiment [11] concerns Enterovirus. The experiment is described as follows: Minimum inhibitory concentration against rhinovirus serotype 41. An outline of the steps: as §1
Experiment [12] relates to Enterovirus. The experiment is described as follows: Minimum inhibitory concentration against rhinovirus serotype 67. An outline of the steps: as §1
The test system of experiment [13] is Enterovirus. The experiment is described as follows: Minimum inhibitory concentration against rhinovirus serotype 30. The method, boiled down:
as §1

Experiment [14] deals with Enterovirus. The experiment is described as follows: Minimum inhibitory concentration against rhinovirus serotype 25. An outline of the steps:
as §1

Experiment [15] concerns Enterovirus. The experiment is described as follows: Minimum inhibitory concentration against rhinovirus serotype 86. The method, boiled down:
as §1

Experiment [16] has as its system Enterovirus. The description is as §2. The source holds these as a separate data set.
Experiment [17] has as its system Enterovirus. The experiment is described as follows: Minimum inhibitory concentration against rhinovirus serotype 89. An outline of the steps:
as §1

`Cc1cc(CCCCCOc2c(C)cc(C3=NCCO3)cc2Cl)on1`: the MIC was found to be 0.6 µM (≈ 0.218 µg/mL) in experiment [1]; 0.04 µM (≈ 0.0145 µg/mL) in experiment [2]; 0.6 µM (≈ 0.218 µg/mL) in experiment [3]; 0.06 µM (≈ 0.0218 µg/mL) in experiment [4] (Enterovirus, read-out: MIC); 0.7 µM (≈ 0.254 µg/mL) in experiment [5]; 0.7 µM (≈ 0.254 µg/mL) in experiment [6]. In addition, the MIC in experiment [7] worked out at 0.6 µM (≈ 0.218 µg/mL); in [7] (Enterovirus, read-out: MIC), 0.4 µM (≈ 0.145 µg/mL); in [8], 0.92 µM (≈ 0.334 µg/mL); in [10] (Enterovirus, read-out: MIC), 0.2 µM (≈ 0.0726 µg/mL); in experiment [11], 1.9 µM (≈ 0.689 µg/mL). Moreover, the MIC80 in experiment [9] was found to be 0.9 µM (≈ 0.327 µg/mL).

Turning to `Cc1cc(CCCCCOc2c(F)cc(C3=NCCO3)cc2F)on1`, the MIC was 0.5 µM (≈ 0.175 µg/mL) in experiment [1]; 0.1 µM (≈ 0.035 µg/mL) in [12]; 0.12 µM (≈ 0.042 µg/mL) in experiment [12] (Enterovirus, read-out: MIC); 0.5 µM and 0.2 µM in experiment [13]; 0.13 µM (≈ 0.0455 µg/mL) in experiment [2]; 1.1 µM (≈ 0.385 µg/mL) in [4]. Besides, the MIC was found to be 6.6 µM (≈ 2.31 µg/mL) in [14]; 0.1 µM (≈ 0.035 µg/mL) in experiment [5]; 2.7 µM (≈ 0.946 µg/mL) in experiment [6]; 2.69 µM (≈ 0.942 µg/mL) in experiment [8]; 0.08 µM (≈ 0.028 µg/mL) in experiment [10] (Enterovirus, read-out: MIC); 2.3 µM (≈ 0.806 µg/mL) in experiment [11]. The same compound showed an MIC80 in [9] of 1.9 µM (≈ 0.666 µg/mL).

Take `Cc1cc(CCCCCOc2c(Cl)cc(C3=NCCO3)cc2Br)on1`: the MIC in [1] stood at 0.4 µM (≈ 0.171 µg/mL); in experiment [13] (Enterovirus, read-out: MIC), 0.08 µM (≈ 0.0342 µg/mL); in experiment [2] it was 0.04 µM (≈ 0.0171 µg/mL); in experiment [5], 0.09 µM (≈ 0.0385 µg/mL); in experiment [15], 0.02 µM (≈ 0.00855 µg/mL); in experiment [6] it was 0.6 µM (≈ 0.257 µg/mL). For the same compound, the MIC in experiment [8] came to 0.61 µM (≈ 0.261 µg/mL); in experiment [10], 0.2 µM (≈ 0.0855 µg/mL); in experiment [10] (Enterovirus, read-out: MIC), 0.3 µM (≈ 0.128 µg/mL); in [11] it was 1.8 µM (≈ 0.77 µg/mL). In addition, in [9], the MIC80 is 0.5 µM (≈ 0.214 µg/mL).

As for `Cc1cc(CCCCCOc2c(Cl)cc(C3=NCCO3)cc2C(C)(C)C)on1`, the MIC in [16] (Enterovirus, read-out: MIC) amounted to 12.4 µM (≈ 5.02 µg/mL).

With `Cc1cc(CCCCCOc2c(Cl)cc(C3=NCCO3)cc2C(F)(F)F)on1`, the MIC in experiment [1] came to 0.4 µM (≈ 0.167 µg/mL); in [12] (Enterovirus, read-out: MIC) it was 1 µM (≈ 0.417 µg/mL); in [13] (Enterovirus, read-out: MIC), 0.2 µM (≈ 0.0834 µg/mL); in experiment [2], 0.2 µM (≈ 0.0834 µg/mL); in experiment [17], 0.05 µM (≈ 0.0208 µg/mL); in [5] it was 0.2 µM (≈ 0.0834 µg/mL). Besides, the MIC in [15] amounted to 1.3 µM (≈ 0.542 µg/mL); in experiment [6], 0.5 µM (≈ 0.208 µg/mL); in experiment [8] it was 0.54 µM (≈ 0.225 µg/mL); in experiment [11], 0.8 µM (≈ 0.333 µg/mL). The same compound returned an MIC80 in [9] of 1.3 µM (≈ 0.542 µg/mL).

With `Cc1cc(CCCCCOc2ccc(C3=NCCO3)cc2)on1`, the MIC in experiment [1] came out at 1.5 µM (≈ 0.472 µg/mL); in experiment [12] (Enterovirus, read-out: MIC), 0.4 µM (≈ 0.126 µg/mL); in experiment [13] (Enterovirus, read-out: MIC) it was 0.3 µM (≈ 0.0943 µg/mL); in experiment [2] it was 1.1 µM (≈ 0.346 µg/mL); in experiment [16] it was 7 µM (≈ 2.2 µg/mL); in experiment [16] (Enterovirus, read-out: MIC), 9.9 µM (≈ 3.11 µg/mL). The MIC in [4] was found to be 0.9 µM (≈ 0.283 µg/mL); in experiment [4] (Enterovirus, read-out: MIC), 0.7 µM (≈ 0.22 µg/mL); in experiment [6], 5.2 µM (≈ 1.63 µg/mL); in [8] it was 5.16 µM (≈ 1.62 µg/mL); in [10] (Enterovirus, read-out: MIC), 1.2 µM (≈ 0.377 µg/mL); in experiment [11], 15 µM (≈ 4.72 µg/mL). Moreover, the MIC entry in [17] and in experiment [10] was “inactive” in each case. In [9], this compound had an MIC80 of 7 µM (≈ 2.2 µg/mL).
